Results as given in ChEMBL document CHEMBL1156604 (Bioorg Med Chem Lett, 2008).

Key:
[1] = biological target: Kappa-type opioid receptor (Homo sapiens, UniProt P41145); experiment: Displacement of [3H]U69593 from human kappa opioid receptor expressed in CHO cell membrane; assay type: cell membranes
Procedure, shortened: (§1)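 Compounds were tested as hydrochloride salts in competition binding against the tritiated radioligand on CHO cell membranes. Ki values are given ± SEM.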

Mu-type opioid receptor = Mu-type opioid receptor (Homo sapiens, UniProt P35372); experiment: Displacement of [3H]DAMGO from human mu opioid receptor expressed in CHO cell membrane; assay type: cell membranes
Sequence of Mu-type opioid receptor (P35372 whole entry): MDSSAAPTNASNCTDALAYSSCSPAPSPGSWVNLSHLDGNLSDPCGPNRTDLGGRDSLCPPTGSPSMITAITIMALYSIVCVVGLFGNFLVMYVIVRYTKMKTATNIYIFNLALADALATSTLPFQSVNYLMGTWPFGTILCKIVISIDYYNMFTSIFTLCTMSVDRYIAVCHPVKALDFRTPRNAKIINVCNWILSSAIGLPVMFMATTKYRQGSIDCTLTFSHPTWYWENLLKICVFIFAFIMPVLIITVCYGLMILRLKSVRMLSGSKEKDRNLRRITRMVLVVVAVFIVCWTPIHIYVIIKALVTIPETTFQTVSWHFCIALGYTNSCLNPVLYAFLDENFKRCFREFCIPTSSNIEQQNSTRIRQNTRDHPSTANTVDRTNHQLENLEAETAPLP

Homo sapiens [2] = organism: Homo sapiens; experiment: Selectivity ratio of Ki for human mu opioid receptor to Ki for human kappa opioid receptor
[3] = biological target: Delta-type opioid receptor (Homo sapiens, UniProt P41143); experiment: Displacement of [3H]Naltindole from human delta opioid receptor expressed in CHO cell membrane; assay type: cell membranes; procedure, shortened: as §1
Sequence of Delta-type opioid receptor (P41143 whole entry): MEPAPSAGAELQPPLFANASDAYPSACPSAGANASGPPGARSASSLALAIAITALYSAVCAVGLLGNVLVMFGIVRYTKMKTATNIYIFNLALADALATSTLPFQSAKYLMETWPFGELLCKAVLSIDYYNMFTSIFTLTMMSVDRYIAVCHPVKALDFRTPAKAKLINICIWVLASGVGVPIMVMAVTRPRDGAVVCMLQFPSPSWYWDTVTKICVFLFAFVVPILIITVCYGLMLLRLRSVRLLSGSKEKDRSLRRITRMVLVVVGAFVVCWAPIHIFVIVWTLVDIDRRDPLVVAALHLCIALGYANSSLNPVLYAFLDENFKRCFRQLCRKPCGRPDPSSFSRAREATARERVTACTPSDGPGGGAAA

Homo sapiens [4] = organism: Homo sapiens; experiment: Selectivity ratio of Ki for human kappa opioid receptor to Ki for human delta opioid receptor
Homo sapiens [5] = organism: Homo sapiens; experiment: Selectivity ratio of Ki for human mu opioid receptor to Ki for human delta opioid receptor

Sequence of Kappa-type opioid receptor (P41145 whole entry): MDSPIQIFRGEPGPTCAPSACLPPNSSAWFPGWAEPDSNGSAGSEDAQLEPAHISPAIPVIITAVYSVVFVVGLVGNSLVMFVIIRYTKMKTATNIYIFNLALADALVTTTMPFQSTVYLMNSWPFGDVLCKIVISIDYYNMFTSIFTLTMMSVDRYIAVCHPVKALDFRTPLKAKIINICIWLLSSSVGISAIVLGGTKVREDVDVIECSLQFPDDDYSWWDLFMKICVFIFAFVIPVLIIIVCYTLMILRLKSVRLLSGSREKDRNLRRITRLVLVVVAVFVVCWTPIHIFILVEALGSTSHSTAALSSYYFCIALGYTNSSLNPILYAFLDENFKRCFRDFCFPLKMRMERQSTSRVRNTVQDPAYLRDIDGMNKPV

| Compound | Ki [1] [nM] | Ki (Mu-type opioid receptor) [nM] | Ratio Ki (Homo sapiens [2]) | Ki [3] [nM] | Ratio Ki (Homo sapiens [4]) | Ratio Ki (Homo sapiens [5]) |
| --- | --- | --- | --- | --- | --- | --- |
| O=C(Oc1ccc2c(c1)[C@@]13CCCC[C@@]1(O)[C@@H](C2)N(CC1CCC1)CC3)c1ccc(-c2ccccc2)cc1 | 18 | 15 | 1 | 690 | 1 | 46 |
| O=[N+]([O-])c1ccc(Oc2ccc3c(c2)[C@@]24CCCC[C@@]2(O)[C@@H](C3)N(CC2CCC2)CC4)cc1 | 28 | 16 | 1.8 | 1500 | 1 | 94 |
| C[C@H]1[C@H]2Cc3ccc(C(=O)N(C)CCc4ccc(-c5ccccc5)cc4)cc3[C@@]1(C)CCN2CC1CC1 | 11 | 6.7 | 1.6 | 12 | 1 | 1.8 |
| Nc1ccc(Oc2ccc3c(c2)[C@@]24CCCC[C@@]2(O)[C@@H](C3)N(CC2CCC2)CC4)cc1 | 5.2 | 3.9 | 1.3 | 930 | 1 | 240 |
| Oc1ccc2c(c1)[C@@]13CCCC[C@@]1(O)[C@@H](C2)N(CC1CCC1)CC3 [BUTORPHANOL] | 0.12 | – | – | – | – | – |
| O=C(Cc1ccccc1)Oc1ccc2c(c1)[C@@]13CCCC[C@@]1(O)[C@@H](C2)N(CC1CCC1)CC3 | 0.48 | 0.32 | 1.5 | 63 | 1 | 197 |
| COc1ccc(CC(=O)Oc2ccc3c(c2)[C@@]24CCCC[C@@]2(O)[C@@H](C3)N(CC2CCC2)CC4)cc1 | 0.21 | 0.22 | 1 | 23 | 1 | 110 |
| O=C(Cc1ccc(-c2ccccc2)cc1)Oc1ccc2c(c1)[C@@]13CCCC[C@@]1(O)[C@@H](C2)N(CC1CCC1)CC3 | 0.87 | 2.7 | 1 | 190 | 3.1 | 218 |
| O[C@@]12CCCC[C@@]13CCN(CC1CCC1)[C@@H]2Cc1ccc(OCCc2ccccc2)cc13 | 9 | 10 | 1 | 500 | 1 | 56 |
| Cc1ccc(C(C)C(=O)Oc2ccc3c(c2)[C@@]24CCCC[C@@]2(O)[C@@H](C3)N(CC2CCC2)CC4)cc1 (some centres undefined) | 1.3 | 2.3 | 1 | 96 | 1.9 | 74 |
| OCCCOc1ccc2c(c1)[C@@]13CCCC[C@@]1(O)[C@@H](C2)N(CC1CCC1)CC3 | 8.6 | 18 | 1 | 490 | 2.1 | 57 |
| O[C@@]12CCCC[C@@]13CCN(CC1CCC1)[C@@H]2Cc1ccc(OCc2ccccc2)cc13 | 28 | 21 | 1.3 | 670 | 1 | 32 |
| NC(=O)COc1ccc2c(c1)[C@@]13CCCC[C@@]1(O)[C@@H](C2)N(CC1CCC1)CC3 | 67 | 55 | 1.2 | 760 | 1 | 11 |
| O=C(COc1ccccc1)Oc1ccc2c(c1)[C@@]13CCCC[C@@]1(O)[C@@H](C2)N(CC1CCC1)CC3 | 0.048 | 0.061 | 1 | 22 | 1.3 | 458 |
